In ChEMBL document CHEMBL3046087, “Aminomethylphosphonic acid accumulation in plant species treated with glyphosate” (J Agric Food Chem, 2008):

Key:
[1] = test system: Vigna unguiculata; assay: Ratio of compound to AMPA level in Vigna unguiculata (cowpea) at growth inhibition I50 level rate measured 7 days post treatment; type: organism-based; details: in vivo, 168 h
How it was run: (§1)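 Greenhouse plants (28/22 °C, 13 h photoperiod) were sprayed at each species' I50 rate with Tween 20 controls. Shoots were clipped 7 DAT and washed free of surface herbicide. Pooled ground tissue (1 g) was extracted twice with water under sonication. Extracts were derivatized with heptafluorobutanol/trifluoroacetic anhydride (90 °C, 1 h). Glyphosate and AMPA were quantified by GC-MS against derivatized standard curves, in duplicate.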

[2] = test system: Sesbania herbacea; assay: Induction of shikimate accumulation in Sesbania herbacea at growth inhibition I50 level rate measured 7 days post treatment (reference value: 266 ug/g tissue); type: functional
How it was run: (§2)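 Plants were sprayed in the greenhouse at each species' I50 rate, with Tween 20 controls. Shoots were harvested at 7 DAT and rinsed free of surface glyphosate. Shikimic acid was measured by HPLC on a C18 column after 0.45 µm filtration, with 100 µL injected, isocratic 98% H2O (pH 3.0)/2% MeOH, at 1 mL flow.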

[3] = test system: Vigna unguiculata; assay: Induction of shikimate accumulation in Vigna unguiculata (cowpea) at growth inhibition I50 level rate measured 7 days post treatment (reference value: 64 ug/g tissue); type: functional; how it was run: as §2
[4] = Drug level in Lolium multiflorum (Italian ryegrass) at growth inhibition I50 level rate measured 7 days post treatment; type: organism-based; details: in vivo, read-out: Drug uptake
How it was run: (§3)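 Greenhouse plants (28/22 °C, 13 h photoperiod) were sprayed with glyphosate at each species' I50 rate, with Tween 20-treated controls. Shoots were cut at 7 DAT and rinsed to remove surface herbicide. Pooled ground tissue (1 g) was water-extracted twice with sonication, acidified, and washed with methylene chloride. Extracts were derivatized with heptafluorobutanol/TFAA (90 °C, 1 h) and measured by GC-MS against derivatized standards, in duplicate.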

[5] = test system: Senna occidentalis; assay: Growth inhibition of Senna occidentalis (coffee senna) measured 14 days post treatment
[6] = test system: Zea mays; assay: Drug level in non glyphosate-resistant Zea mays (maize) assessed as AMPA level at growth inhibition I50 level rate measured 7 days post treatment; type: organism-based; details: in vivo, 168 h, BLD = below limit of detection; how it was run: as §3
[7] = test system: Erigeron canadensis; assay: Ratio of compound to AMPA level in Conyza canadensis (horseweed) at growth inhibition I50 level rate measured 7 days post treatment; type: organism-based; details: in vivo, 168 h; how it was run: as §1
[8] = Drug level in non glyphosate-resistant Zea mays (maize) at growth inhibition I50 level rate measured 7 days post treatment; type: organism-based; details: in vivo, read-out: Drug uptake; how it was run: as §3
[9] = test system: Desmanthus illinoensis; assay: Induction of shikimate accumulation in Desmanthus illinoensis (Illinois bundleflower) at growth inhibition I50 level rate measured 7 days post treatment (reference value: 21 ug/g tissue); type: functional
[10] = test system: Sesbania herbacea; assay: Growth inhibition of Sesbania herbacea measured 14 days post treatment
[11] = Drug level in Senna occidentalis (coffee senna) at growth inhibition I50 level rate measured 7 days post treatment; type: organism-based; details: in vivo, read-out: Drug uptake; how it was run: as §3
[12] = test system: Abutilon theophrasti; assay: Induction of shikimate accumulation in Abutilon theophrasti (velvetleaf) at growth inhibition I50 level rate measured 7 days post treatment (reference value: 2 ug/g tissue); type: functional; how it was run: as §2
[13] = test system: Lolium multiflorum; assay: Induction of shikimate accumulation in Lolium multiflorum (Italian ryegrass) at growth inhibition I50 level rate measured 7 days post treatment (reference value: 904 ug/g tissue); type: functional; how it was run: as §2
[14] = test system: Glycine max; assay: Growth inhibition of non glyphosate-resistant Glycine max (soybean) measured 7 days post treatment; type: functional
[15] = Drug level in Conyza canadensis (horseweed) at growth inhibition I50 level rate measured 7 days post treatment; type: organism-based; details: erigeron canadensis, in vivo; read-out: Drug uptake; how it was run: as §3
[16] = test system: Zea mays; assay: Growth inhibition of non glyphosate-resistant Zea mays (maize) measured 14 days post treatment
[17] = Drug level in Desmanthus illinoensis (Illinois bundleflower) at growth inhibition I50 level rate measured 7 days post treatment; type: organism-based; details: in vivo, read-out: Drug uptake; how it was run: as §3
[18] = test system: Zea mays; assay: Induction of shikimate accumulation in non glyphosate-resistant Zea mays (maize) at growth inhibition I50 level rate measured 7 days post treatment (reference value: 161 ug/g tissue); type: functional
[19] = test system: Erigeron canadensis; assay: Drug level in Conyza canadensis (horseweed) assessed as AMPA level at growth inhibition I50 level rate measured 7 days post treatment; type: organism-based; details: in vivo, 168 h; how it was run: as §3
[20] = test system: Desmanthus illinoensis; assay: Ratio of compound to AMPA level in Desmanthus illinoensis (Illinois bundleflower) at growth inhibition I50 level rate measured 7 days post treatment; type: organism-based; details: in vivo, 168 h; how it was run: as §1
[21] = test system: Senna occidentalis; assay: Ratio of compound to AMPA level in Senna occidentalis (coffee senna) at growth inhibition I50 level rate measured 7 days post treatment; type: organism-based; details: in vivo, 168 h; how it was run: as §1
[22] = test system: Zea mays; assay: Growth inhibition of glyphosate-resistant Zea mays (maize) measured 7 days post treatment; type: functional
[23] = Drug level in glyphosate-resistant Zea mays (maize) at growth inhibition I50 level rate measured 7 days post treatment; type: organism-based; details: in vivo, read-out: Drug uptake; how it was run: as §3
[24] = test system: Pueraria montana var. lobata; assay: Induction of shikimate accumulation in Pueraria montana var. lobata ( kudzu) at growth inhibition I50 level rate measured 7 days post treatment (reference value: 188 ug/g tissue); type: functional; how it was run: as §2
[25] = test system: Senna occidentalis; assay: Induction of shikimate accumulation in Senna occidentalis (coffee senna) at growth inhibition I50 level rate measured 7 days post treatment (reference value: 277 ug/g tissue); type: functional; how it was run: as §2
[26] = Drug level in Sesbania herbacea at growth inhibition I50 level rate measured 7 days post treatment; type: organism-based; details: in vivo, read-out: Drug uptake; how it was run: as §3
[27] = test system: Senna occidentalis; assay: Drug level in Senna occidentalis (coffee senna) assessed as AMPA level at growth inhibition I50 level rate measured 7 days post treatment; type: organism-based; details: in vivo, 168 h; how it was run: as §3
[28] = test system: Pueraria montana var. lobata; assay: Growth inhibition of Pueraria montana var. lobata ( kudzu) measured 7 days post treatment; type: functional
[29] = test system: Glycine max; assay: Growth inhibition of glyphosate-resistant Glycine max (soybean) measured 7 days post treatment; type: functional
[30] = test system: Senna obtusifolia; assay: Induction of shikimate accumulation in Senna obtusifolia (sicklepod) at growth inhibition I50 level rate measured 7 days post treatment (reference value: 348 ug/g tissue); type: functional; how it was run: as §2

## O=C(O)CNCP(=O)(O)O [GLYPHOSATE]
[1]
  Ratio: 6
[2]
  Activity: 6828 µg/g
[3]
  Activity: 16530 µg/g
[4]
  concentration at 168 h: 7430 ng/g
[5]
  I50: 75 gAi/ha
[6]
  Drug uptake: BLD
[7]
  Ratio: 84
[8]
  concentration at 168 h: 851 ng/g
[9]
  Activity: 668 µg/g
[10]
  I50: 456 gAi/ha
[11]
  concentration at 168 h: 5910 ng/g
[12]
  Activity: 159 µg/g
[13]
  Activity: 6701 µg/g
[14]
  I50: 250 gAi/ha
[15]
  concentration at 168 h: 26300 ng/g
[16]
  I50: 93 gAi/ha
[17]
  concentration at 168 h: 3270 ng/g
[18]
  Activity: 149 µg/g
[19]
  Drug uptake: 314 ng/g
[20]
  Ratio: 2
[21]
  Ratio: 21
[22]
  I50: 93 gAi/ha
[23]
  concentration at 168 h: 308 ng/g
[24]
  Activity: 8915 µg/g
[25]
  Activity: 686 µg/g
[26]
  concentration at 168 h: 38600 ng/g
[27]
  Drug uptake: 287 ng/g
[28]
  I50: 77 gAi/ha
[29]
  I50: 250 gAi/ha
[30]
  Activity: 1092 µg/g
